Experimental data reported in ChEMBL document CHEMBL1146243, “Design, synthesis, and biological evaluation of tricyclic heterocycle-tetraamine conjugates as potent NMDA channel blockers” (Bioorg Med Chem Lett, 2007).

Tests used:
[1] = target: Glutamate NMDA receptor; GRIN1/GRIN2B (Homo sapiens, UniProt Q05586+Q13224); test: Antagonist activity at recombinant NR1/NR2B receptor expressed in Xenopus laevis oocytes; format: functional, cell-based, Oocyte
In short: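 Xenopus oocytes injected with NR1 plus NR2B cRNAs at 1:5 (0.1–4 ng NR1 plus 0.5–20 ng NR2). Two-electrode voltage clamp at −70 mV. Receptors activated by superfused glycine and glutamate (10 µM). IC50 from concentration–inhibition curves using five or six concentrations. Means ± SEM of four oocytes.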

FM3A = test: Cytotoxicity in mouse FM3A cells after 48 hrs; format: functional, cell-based
In short: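 FM3A cells (1 × 10⁴) cultured in ES medium with or without various compound concentrations at 37 °C for 48 h. Cells counted with 0.05% Trypan blue. IC50 as mean ± SD of triplicate determinations.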

[2] = target: Glutamate NMDA receptor; GRIN1/GRIN2A (Homo sapiens, UniProt Q05586+Q12879); test: Antagonist activity at recombinant NR1/NR2A receptor expressed in Xenopus laevis oocytes; format: functional, cell-based, Oocyte
In short: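 Two-electrode voltage clamp of oocytes injected with NR1 plus NR2A cRNA at 1:5 (0.1–4 ng NR1 plus 0.5–20 ng NR2), held at -70 mV. Receptors activated by superfused glycine and glutamate (10 µM). IC50 from concentration–inhibition curves over five or six concentrations; means ± SEM of four oocytes.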

Sequence of Glutamate NMDA receptor; GRIN1/GRIN2B (Q13224 whole entry, other chains not shown, the tested form may be a part): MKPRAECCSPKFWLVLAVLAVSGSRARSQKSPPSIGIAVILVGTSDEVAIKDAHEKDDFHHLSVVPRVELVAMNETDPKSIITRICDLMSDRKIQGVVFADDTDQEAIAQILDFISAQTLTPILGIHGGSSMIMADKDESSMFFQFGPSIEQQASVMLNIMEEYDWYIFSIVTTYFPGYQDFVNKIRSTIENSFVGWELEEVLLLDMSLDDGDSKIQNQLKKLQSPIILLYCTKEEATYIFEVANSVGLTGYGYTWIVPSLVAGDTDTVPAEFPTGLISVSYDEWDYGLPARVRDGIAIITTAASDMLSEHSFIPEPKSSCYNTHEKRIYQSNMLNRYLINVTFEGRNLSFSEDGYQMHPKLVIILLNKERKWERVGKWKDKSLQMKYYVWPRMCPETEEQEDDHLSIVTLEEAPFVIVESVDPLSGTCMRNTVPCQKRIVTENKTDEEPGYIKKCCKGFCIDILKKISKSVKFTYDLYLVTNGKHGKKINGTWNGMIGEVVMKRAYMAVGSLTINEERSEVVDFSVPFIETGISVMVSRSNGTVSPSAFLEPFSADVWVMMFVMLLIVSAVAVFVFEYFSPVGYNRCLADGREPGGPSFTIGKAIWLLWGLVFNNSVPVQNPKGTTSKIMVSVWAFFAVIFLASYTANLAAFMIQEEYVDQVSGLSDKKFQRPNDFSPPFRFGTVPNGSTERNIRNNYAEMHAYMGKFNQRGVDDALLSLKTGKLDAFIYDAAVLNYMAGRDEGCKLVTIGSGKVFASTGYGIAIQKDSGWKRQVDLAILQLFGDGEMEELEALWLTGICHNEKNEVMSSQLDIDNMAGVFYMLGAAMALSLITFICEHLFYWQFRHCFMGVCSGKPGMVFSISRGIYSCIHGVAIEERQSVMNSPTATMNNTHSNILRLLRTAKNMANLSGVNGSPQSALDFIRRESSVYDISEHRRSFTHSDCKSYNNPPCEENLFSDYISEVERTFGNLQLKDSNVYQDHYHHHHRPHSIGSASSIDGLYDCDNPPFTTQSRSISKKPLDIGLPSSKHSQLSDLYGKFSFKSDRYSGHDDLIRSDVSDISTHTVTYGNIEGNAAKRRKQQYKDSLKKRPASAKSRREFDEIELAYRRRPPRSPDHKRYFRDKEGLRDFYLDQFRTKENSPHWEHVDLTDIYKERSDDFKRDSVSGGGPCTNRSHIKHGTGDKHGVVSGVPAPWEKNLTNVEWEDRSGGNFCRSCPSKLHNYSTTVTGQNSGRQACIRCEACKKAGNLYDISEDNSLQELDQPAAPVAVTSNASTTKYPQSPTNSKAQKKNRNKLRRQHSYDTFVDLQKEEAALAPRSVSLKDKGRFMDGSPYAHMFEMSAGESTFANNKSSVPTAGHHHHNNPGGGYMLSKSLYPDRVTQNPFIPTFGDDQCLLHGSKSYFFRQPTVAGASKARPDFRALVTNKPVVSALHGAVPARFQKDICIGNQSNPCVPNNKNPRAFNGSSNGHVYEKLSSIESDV
Sequence of Glutamate NMDA receptor; GRIN1/GRIN2A (Q12879 whole entry, other chains not shown, the tested form may be a part): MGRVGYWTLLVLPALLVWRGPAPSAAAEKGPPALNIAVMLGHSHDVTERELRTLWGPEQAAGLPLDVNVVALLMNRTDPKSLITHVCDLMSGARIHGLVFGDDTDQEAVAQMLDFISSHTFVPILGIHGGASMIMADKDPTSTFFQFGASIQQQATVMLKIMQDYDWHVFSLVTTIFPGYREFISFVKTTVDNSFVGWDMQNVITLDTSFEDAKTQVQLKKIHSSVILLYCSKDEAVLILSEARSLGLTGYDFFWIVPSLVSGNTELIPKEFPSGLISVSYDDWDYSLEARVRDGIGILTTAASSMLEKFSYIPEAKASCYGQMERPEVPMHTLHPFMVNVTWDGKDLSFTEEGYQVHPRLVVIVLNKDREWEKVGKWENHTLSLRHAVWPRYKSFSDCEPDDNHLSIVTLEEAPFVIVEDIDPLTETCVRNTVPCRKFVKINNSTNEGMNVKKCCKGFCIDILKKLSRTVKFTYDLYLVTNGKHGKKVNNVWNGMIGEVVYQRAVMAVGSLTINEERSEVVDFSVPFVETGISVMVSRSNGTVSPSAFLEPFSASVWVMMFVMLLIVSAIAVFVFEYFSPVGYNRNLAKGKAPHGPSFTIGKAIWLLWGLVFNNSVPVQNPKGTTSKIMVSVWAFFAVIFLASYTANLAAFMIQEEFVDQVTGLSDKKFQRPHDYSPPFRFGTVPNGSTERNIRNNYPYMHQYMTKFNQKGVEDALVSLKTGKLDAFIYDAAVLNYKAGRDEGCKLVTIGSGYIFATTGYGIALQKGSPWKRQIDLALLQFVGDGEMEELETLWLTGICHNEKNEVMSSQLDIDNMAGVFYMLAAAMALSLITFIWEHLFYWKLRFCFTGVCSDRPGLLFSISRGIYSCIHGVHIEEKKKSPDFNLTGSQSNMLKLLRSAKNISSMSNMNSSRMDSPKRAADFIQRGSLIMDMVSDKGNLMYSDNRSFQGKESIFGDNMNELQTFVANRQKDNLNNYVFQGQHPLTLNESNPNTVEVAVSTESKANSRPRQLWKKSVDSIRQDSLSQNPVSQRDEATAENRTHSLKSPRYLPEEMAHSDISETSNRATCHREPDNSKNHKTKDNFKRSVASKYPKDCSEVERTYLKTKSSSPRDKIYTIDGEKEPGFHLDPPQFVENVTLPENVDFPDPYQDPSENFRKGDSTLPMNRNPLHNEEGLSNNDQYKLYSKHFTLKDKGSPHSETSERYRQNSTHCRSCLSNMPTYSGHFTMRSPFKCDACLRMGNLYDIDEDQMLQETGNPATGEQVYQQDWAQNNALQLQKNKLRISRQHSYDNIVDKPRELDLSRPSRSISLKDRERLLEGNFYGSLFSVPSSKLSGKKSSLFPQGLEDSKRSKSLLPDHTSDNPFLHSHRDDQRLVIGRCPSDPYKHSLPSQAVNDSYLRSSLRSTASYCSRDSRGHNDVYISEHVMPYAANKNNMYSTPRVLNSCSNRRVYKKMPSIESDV

| Compound | IC50 [1] [nM] | IC50 (FM3A) [µM] | IC50 [2] [nM] |
| --- | --- | --- | --- |
| NCCCCNCCCCNCCCCNC(=O)n1c2ccccc2c2ccccc21 | 166 | 84.2 | 111 |
| NCCCCNCCCNCCCCNC(=O)n1c2ccccc2c2ccccc21 | 189 | 42.3 | 211 |
| NCCCNCCCCNCCCNC(=O)c1ccc2c(c1)C(=O)c1ccccc1C2=O | 491 | 14.9 | 392 |
| NCCCNCCCCNCCCNC(=O)N1c2ccccc2Sc2ccccc21 | 348 | 57.1 | 215 |
| NCCCNCCCCNCCCNC(=O)N1c2ccccc2CCc2ccccc21 | 442 | 102 | 958 |
| CC12CC3CC(C)(C1)CC(N)(C3)C2 [MEMANTINE] | – | 147 | – |
| NCCCNCCCCNCCCNC(=O)N1c2ccccc2C=Cc2ccccc21 | 199 | 97.6 | 203 |
| NCCCNCCCCNCCCNC(=O)n1c2ccccc2c2ccccc21 | 83 | 31.3 | 145 |

Now from value to compound, other results behind:

| IC50 [1] [nM] | Compound | IC50 (FM3A) [µM] | IC50 [2] [nM] |
| --- | --- | --- | --- |
| 293 | NCCCCNCCCCNCCCCNC(=O)N1c2ccccc2C=Cc2ccccc21 | 132 | – |
| 108 | NCCCCNCCCCNCCCCNC(=O)N1c2ccccc2Sc2ccccc21 | 40.4 | 127 |
| 335 | NCCCCNCCCNCCCCNC(=O)N1c2ccccc2C=Cc2ccccc21 | 115 | 198 |
| 270 | NCCCCNCCCNCCCCNC(=O)N1c2ccccc2CCc2ccccc21 | 169 | 117 |
| 142 | NCCCCNCCCCNCCCCNC(=O)N1c2ccccc2CCc2ccccc21 | 133 | – |
| 108 | NCCCCNCCCNCCCCNC(=O)N1c2ccccc2Sc2ccccc21 | 32.5 | 78 |
